# Molecular target: Bromodomain-containing protein 4 (Homo sapiens, UniProt O60885)
# Assay: Inhibition of TEV cleavage site-fused-GST tagged BRD4(BD1) (unknown origin) using SGRGK(Ac)CGK(Ac)-GLGK(Ac)GGAK(Ac)RHRKVG-peptide after 3 hrs by HTRF assay
# How it was run: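 GST-BRD4(BD1) purified on glutathione resin and by size exclusion; tetra-acetylated H4 peptide as ligand. Buffer 50 mM HEPES pH 7.5, 400 mM KF, 0.1% BSA, 0.5% DMSO final; 3 h at room temperature.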
smiles,measurement,value
CCn1cnc2c1c(=O)[nH]c(=O)n2Cc1ccc(CNS(=O)(=O)c2ccc3c(c2)CCCC(=O)N3)cc1,IC50,0.251 µM
